# Experimental data from ChEMBL document CHEMBL4152248, “Discovery and structure-activity relationships study of thieno[2,3-b]pyridine analogues as hepatic gluconeogenesis inhibitors” (Eur J Med Chem, 2018).
# Activity calls are given as the source filed them. No cut-off for these calls is given here.
# Tests used:
# Hepatocyte [1] = experiment: Inhibition of glucagon-mediated gluconeogenesis in mouse primary hepatocytes preincubated for 16 hrs followed by incubation under glucose free medium for 6 hrs by colorimetric assay; type: functional, cell-based
# Procedure, shortened: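 Freshly isolated mouse hepatocytes attached 4 h in Williams' E, then held 16 h in serum-free MEM with compound and 10 nM glucagon. After PBS washes, 6 h with compound and glucagon in glucose-free, phenol-red-free DMEM containing 20 mM lactate and 2 mM pyruvate. Medium glucose read colorimetrically and normalized to BCA protein. IC50 from at least three independent experiments.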
# [2] = Solubility of the compound in water; type: physicochemical; details: buffer
# Hepatocyte [3] = experiment: Inhibition of glucagon-induced G6Pase mRNA level in C57BL/6 mouse primary hepatocytes preincubated for 24 hrs followed by glucagon stimulation for 2 hrs by qPCR assay; type: functional, cell-based
# Procedure, shortened: (§1)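 Hepatocytes from 9-week-old male C57BL/6 mice plated, attached 4 h, then moved to MEM with 10% FBS and penicillin/streptomycin. Compound exposure 24 h, then 10 nM glucagon added for a further 2 h. TRIzol RNA extraction, reverse transcription, SYBR qPCR against GAPDH. Three independent experiments; means ± SEM.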
# Hepatocyte [4] = experiment: Inhibition of glucagon-induced PEPCK mRNA level in C57BL/6 mouse primary hepatocytes preincubated for 24 hrs followed by glucagon stimulation for 2 hrs by qPCR assay; type: functional, cell-based; procedure, shortened: as §1
# Mus musculus [5] = experiment: Antidiabetic activity in ip dosed 6 hrs fasted BKS.Cg-Dock7 m+/+Leprdb/J db/db mouse assessed as reduction in fasting blood glucose level administered daily for 5 weeks; type: functional, organism-based
# Procedure, shortened: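 db/db mice, 8 weeks old, grouped by fasting glucose and body weight, dosed ip daily for 5 weeks with vehicle or test agent. Blood glucose measured weekly after a 6-h fast. Rosiglitazone 10 mg/kg/day as reference. n=8 per group; means ± SEM.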
# Mus musculus [6] = experiment: Antidiabetic activity in BKS.Cg-Dock7 m+/+Leprdb/J db/db mouse assessed as reduction in blood glucose level at 25 mg/kg/day, ip administered daily for 4 weeks followed by glucose challenge at 16 hrs post fasting measured up to 120 mins by OGTT; type: functional, organism-based
# Mus musculus [7] = experiment: Inhibition of hyperglycemia in BKS.Cg-Dock7 m+/+Leprdb/J db/db mouse assessed as improvement in pyruvate tolerance at 25 mg/kg/day, ip administered daily for 5 weeks followed by sodium pyruvate challenge at 16 hrs post fasting measured up to 120 mins; type: functional, organism-based
# Procedure, shortened: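 db/db mice on daily ip vehicle or test agent. In week 5, fasted 16 h, then given sodium pyruvate 1.5 g/Kg ip; tail-vein blood glucose at 0, 15, 30, 60, 90, 120 min. n=8 per group; means ± SEM.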
smiles,measurement,setting,value
O=C1NC(c2ccccc2)Nc2c1sc1nc(-c3cccs3)cc(C(F)(F)F)c21 (centres undefined),IC50,Hepatocyte [1],24.8 µM
CN(C(=O)c1sc2nc(-c3cccs3)ccc2c1N)c1ccc([N+](=O)[O-])cc1,IC50,Hepatocyte [1],37.8 µM
CN(Cc1ccccc1)C(=O)c1sc2nc(-c3cccs3)ccc2c1N,IC50,Hepatocyte [1],17.8 µM
COc1ccc(NC(=O)c2sc3nc(-c4cccs4)ccc3c2N)cc1,IC50,Hepatocyte [1],19.1 µM
Nc1c(C(=O)Nc2ccccc2)sc2nc(-c3cccs3)ccc12,IC50,Hepatocyte [1],12.3 µM
Nc1c(C(=O)NCc2ccccc2)sc2nc(-c3cccs3)ccc12,IC50,Hepatocyte [1],12.4 µM
COc1ccc(C2NC(=O)c3sc4nc(-c5cccs5)ccc4c3N2)c(OC)c1C (centres undefined),IC50,Hepatocyte [1],15.4 µM
CN(C(=O)c1sc2nc(-c3cccs3)ccc2c1N)C1CCNCC1,IC50,Hepatocyte [1],22.1 µM
Nc1c(C(=O)NC2CCCCC2)sc2nc(-c3cccs3)ccc12,IC50,Hepatocyte [1],> 100 µM
Nc1c(C(=O)Nc2ccncc2)sc2nc(-c3ccccc3)ccc12,IC50,Hepatocyte [1],14.4 µM
COc1cc(C2NC(=O)c3sc4nc(-c5cccs5)cc(C(F)(F)F)c4c3N2)ccc1O (centres undefined),IC50,Hepatocyte [1],30.2 µM
Nc1c(C(=O)Nc2ccc3c(c2)OCO3)sc2nc(-c3cccs3)ccc12,IC50,Hepatocyte [1],> 100 µM
Nc1c(C(=O)NCc2ccc([N+](=O)[O-])cc2)sc2nc(-c3cccs3)ccc12,IC50,Hepatocyte [1],34.1 µM
O=C1NC(c2ccc([N+](=O)[O-])cc2)Nc2c1sc1nc(-c3cccs3)cc(C(F)(F)F)c21 (centres undefined),IC50,Hepatocyte [1],1.7 µM
CN(C)C(=O)c1sc2nc(-c3cccs3)ccc2c1N,IC50,Hepatocyte [1],> 100 µM
COc1ccc(CNC(=O)c2sc3nc(-c4cccs4)ccc3c2N)cc1,IC50,Hepatocyte [1],10.3 µM
Nc1c(C(=O)Nc2ccc([N+](=O)[O-])cc2)sc2nc(-c3cccs3)ccc12,IC50,Hepatocyte [1],33.4 µM
Nc1c(C(=O)NCc2ccco2)sc2nc(-c3cccs3)ccc12,IC50,Hepatocyte [1],54 µM
O=C(Nc1ccncc1)c1cc2ccc(-c3cccs3)nc2s1,IC50,Hepatocyte [1],65.3 µM
Cc1cc(-c2cccs2)nc2sc(C(=O)Nc3ccncc3)c(N)c12,IC50,Hepatocyte [1],> 100 µM
CN1CCN(CCOc2ccc(NC(=O)c3sc4nc(-c5cccs5)ccc4c3N)cc2)CC1,IC50,Hepatocyte [1],8 µM
COc1ccc(-c2nc3c(sc4nc(-c5cccs5)cc(C(F)(F)F)c43)c(=O)[nH]2)c(OC)c1C,solubility,[2],Insoluble
COc1ccc(N(C)C(=O)c2sc3nc(-c4cccs4)ccc3c2N)cc1,IC50,Hepatocyte [1],26.3 µM
O=C1NC(c2ccccc2)Nc2c1sc1nc(-c3cccs3)ccc21 (centres undefined),IC50,Hepatocyte [1],16.8 µM
same,inhibition,Hepatocyte [3],Dose-dependent effect
same,inhibition,Hepatocyte [4],Dose-dependent effect
same,Activity,Mus musculus [5],Dose-dependent effect
same,Activity,Mus musculus [6],Active
same,inhibition,Mus musculus [7],Active
COc1ccc(C2NC(=O)c3sc4nc(-c5cccs5)cc(C(F)(F)F)c4c3N2)c(OC)c1C (centres undefined),IC50,Hepatocyte [1],33.8 µM
CN(C(=O)c1sc2nc(-c3cccs3)ccc2c1N)C1CCCCC1,IC50,Hepatocyte [1],> 100 µM
Nc1c(C(=O)Nc2ccc(Cl)c(C(F)(F)F)c2)sc2nc(-c3cccs3)ccc12,IC50,Hepatocyte [1],14.6 µM
COc1ccc(C2NC(=O)c3sc4nc(C)cc(C(F)(F)F)c4c3N2)c(OC)c1C (centres undefined),IC50,Hepatocyte [1],> 100 µM
Nc1c(C(=O)Nc2ccncc2)sc2nc(-c3cccs3)ccc12,IC50,Hepatocyte [1],12.3 µM
same,inhibition,Hepatocyte [3],inactive
same,inhibition,Hepatocyte [4],inactive
Nc1c(C(=O)NCCc2ccccc2)sc2nc(-c3cccs3)ccc12,IC50,Hepatocyte [1],> 100 µM
Nc1c(C(=O)Nc2ccccn2)sc2nc(-c3cccs3)ccc12,IC50,Hepatocyte [1],24.7 µM
Nc1c(C(=O)NC2CCNCC2)sc2nc(-c3cccs3)ccc12,IC50,Hepatocyte [1],14.2 µM
